Values after ≈ are worked out from the molar mass of the structure shown. Blank lines part the entries; values can stand above or below the compound they belong to. Active and inactive are the calls of the source. No cut-off for these calls is given here.
What was measured:
[1] = Inhibition of CRAC (unknown origin); design: species or system Homo sapiens
[2] = molecular target: T1, ORAI1/STIM1 (Homo sapiens) (UniProt Q96D31+Q13586); experiment: Inhibition of STIM1/Orai1 (unknown origin) expressed in HEK293 cells assessed as reduction in tBHQ-induced calcium response at 10 uM relative to control; format: cell-based; conditions: dose 10.0 µM
In short: (§1)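 HEK cells, calcium imaging by fluorescence microscopy. Ca2+ added after 600 s and intracellular levels recorded. Traces averaged over 200 cells, then scored as AUC, peak amplitude and slope of the Ca2+ rise versus untreated control. Compound working solutions diluted from a 50 mM DMSO stock to 0.1% DMSO in physiologic buffer.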

HEK293 [3] = experiment: Cytotoxicity in HEK293 cells assessed as cell viability at 10 uM after 24 hrs by MTT assay; format: cell-based; conditions: human, hek293, 24 h
In short: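 MTT viability assay. HEK cells seeded at 20,000 per well, treated 24 h after plating for a further 24 h. MTT at 0.25 mg/mL final for 60 min at 37 °C. Crystals dissolved in isopropyl alcohol/HCl (1 M), absorbance read at 570 nm. Compounds diluted to 0.1% DMSO in culture medium.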

ORAI1/STIM1 = ORAI1/STIM1 (Homo sapiens, UniProt Q13586+Q96D31); experiment: Inhibition of STIM1/Orai1 (unknown origin) expressed in HEK293 cells assessed as reduction in tBHQ-induced calcium response; format: cell-based
[4] = molecular target: T1, ORAI1/STIM1 (Homo sapiens); experiment: Inhibition of STIM1/Orai1 (unknown origin) expressed in HEK293 cells assessed as reduction in tBHQ-induced calcium response by measuring decrease in calcium entry AUC at 10 uM relative to control; format: cell-based; in short: as §1
[5] = molecular target: T1, ORAI1/STIM1 (Homo sapiens); experiment: Inhibition of STIM1/Orai1 (unknown origin) expressed in HEK293 cells assessed as reduction in tBHQ-induced calcium response by measuring decrease in peak amplitude of calcium entry at 10 uM relative to control; format: cell-based; in short: as §1
[6] = molecular target: T1, ORAI1/STIM1 (Homo sapiens); experiment: Inhibition of STIM1/Orai1 (unknown origin) expressed in HEK293 cells assessed as reduction in tBHQ-induced calcium response by measuring decrease in slope of calcium entry at 10 uM relative to control; format: cell-based; in short: as §1
HEK293 [7] = experiment: Cytotoxicity in HEK293 cells assessed as cell viability at 50 uM after 72 hrs by MTT assay; format: cell-based; conditions: human, hek293, 72 h
In short: (§2)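 MTT viability in HEK cells after 72 h treatment at 50 μM, with or without 100 μM uridine. MTT at 0.25 mg/mL final for 60 min at 37 °C, solubilized in isopropyl alcohol/HCl (1 M), absorbance read at 570 nm. Mean ± SEM, Student t-test against control.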

HEK293 [8] = experiment: Cytotoxicity in HEK293 cells assessed as cell viability at 50 uM after 72 hrs in presence of excess uridine by MTT assay; format: cell-based; conditions: human, hek293, 72 h; in short: as §2
[9] = Thermodynamic aqueous solubility; format: physicochemical; conditions: read-out: Therm_solubility
In short: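 About 3 mg compound in 3 mL deionized water, vortexed, sonicated 5 min, then shaken overnight at 25 °C. Filtered through a 0.22 μm membrane, DMSO added, diluted about 1:10 in water. Quantified by LC–UV against DMSO standard solutions.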

[10] = Metabolic stability in mouse liver microsomes assessed as compound remaining after 1 hr; format: ADME, Microsome; conditions: read-out: Stabilty
In short: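 Pooled male CD-1 mouse liver microsomes (20 mg/mL protein stock), NADPH-activated. Substrate at 5 μM. Residual parent measured after 1 h incubation.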

[11] = Drug metabolism in mouse liver microsomes assessed as amide hydrolysis; format: ADME, Microsome
In short: (§3)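 Pooled male CD-1 mouse liver microsomes, phase I and glucuronidation (phase II) incubations. Substrate at 50 μM. Metabolites characterized by HRMS. For metabolic activation studies, 3 mM GSH added as trapping agent.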

[12] = Drug metabolism in mouse liver microsomes assessed as O-demethylation; format: ADME, Microsome; in short: as §3
[13] = Thermodynamic aqueous solubility at 6 mg/mL in saline containing 10% DMSO + 20% PEG400; conditions: buffer
[14] = Drug metabolism in mouse liver microsomes assessed as O-demethylation by high-resolution mass spectrometry; format: ADME, Microsome; in short: as §3
[15] = Drug metabolism in mouse liver microsomes assessed as oxidation by high-resolution mass spectrometry; format: ADME, Microsome; in short: as §3
[16] = Drug metabolism in mouse liver microsomes assessed as hydroxylation by high-resolution mass spectrometry; format: ADME, Microsome; in short: as §3
[17] = Drug metabolism in mouse liver microsomes assessed as acyl glucuronide metabolite formation in presence of UDPGA by high-resolution mass spectrometry; format: ADME, Microsome; in short: as §3
[18] = Half life in C57BL/6 mouse at 7 mg/kg, iv dosed as single administration measured up to 24 hrs; format: ADME, organism-based; conditions: in vivo
[19] = Clearance in C57BL/6 mouse at 7 mg/kg, iv dosed as single administration measured up to 24 hrs; format: ADME, organism-based; conditions: in vivo
[20] = Volume of distribution in C57BL/6 mouse at 7 mg/kg, iv dosed as single administration measured up to 24 hrs; format: ADME, organism-based; conditions: in vivo
[21] = Cmax in C57BL/6 mouse at 7 mg/kg, iv dosed as single administration measured up to 24 hrs; format: ADME, organism-based; design: route intravenous, dose 7 mg/kg, time <=24; conditions: in vivo
HEK293 [22] = experiment: Cytotoxicity in HEK293 cells assessed as cell viability up to 60 uM after 72 hrs in presence of excess uridine by MTT assay; format: cell-based; conditions: human, hek293, 72 h
[23] = Half life in C57BL/6 mouse ip dosed as single administration measured up to 24 hrs; conditions: in vivo

T1 sequence (Q13586 23-685 partner limits assumed): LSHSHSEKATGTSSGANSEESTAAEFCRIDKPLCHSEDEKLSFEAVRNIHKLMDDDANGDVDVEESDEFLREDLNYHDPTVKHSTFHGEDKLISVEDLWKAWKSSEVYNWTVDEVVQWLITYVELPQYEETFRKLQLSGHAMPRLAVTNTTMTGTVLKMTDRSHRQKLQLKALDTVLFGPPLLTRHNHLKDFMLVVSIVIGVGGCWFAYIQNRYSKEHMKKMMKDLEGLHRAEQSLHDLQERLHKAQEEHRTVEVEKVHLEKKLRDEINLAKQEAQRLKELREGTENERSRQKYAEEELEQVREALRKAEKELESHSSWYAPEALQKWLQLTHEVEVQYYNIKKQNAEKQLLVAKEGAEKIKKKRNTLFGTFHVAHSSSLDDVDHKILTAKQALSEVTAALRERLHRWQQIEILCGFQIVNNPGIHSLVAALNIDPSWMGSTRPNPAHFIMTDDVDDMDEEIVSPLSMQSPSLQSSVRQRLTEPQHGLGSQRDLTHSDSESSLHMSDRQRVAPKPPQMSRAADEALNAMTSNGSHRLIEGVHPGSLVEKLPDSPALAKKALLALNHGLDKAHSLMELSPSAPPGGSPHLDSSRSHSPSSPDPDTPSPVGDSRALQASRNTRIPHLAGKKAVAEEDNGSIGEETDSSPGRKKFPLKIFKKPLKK
T1 sequence (Q96D31 whole entry): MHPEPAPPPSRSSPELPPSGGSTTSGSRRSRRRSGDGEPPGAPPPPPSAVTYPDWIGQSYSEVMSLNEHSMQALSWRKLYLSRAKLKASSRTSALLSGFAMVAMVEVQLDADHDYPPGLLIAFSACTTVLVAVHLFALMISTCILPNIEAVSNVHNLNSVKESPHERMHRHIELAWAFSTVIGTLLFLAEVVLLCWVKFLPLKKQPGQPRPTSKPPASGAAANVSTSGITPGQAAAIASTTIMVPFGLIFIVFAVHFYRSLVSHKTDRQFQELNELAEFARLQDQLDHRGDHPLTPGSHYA
ORAI1/STIM1, sequence (Q96D31 whole entry): as above
ORAI1/STIM1, sequence (Q13586 whole entry): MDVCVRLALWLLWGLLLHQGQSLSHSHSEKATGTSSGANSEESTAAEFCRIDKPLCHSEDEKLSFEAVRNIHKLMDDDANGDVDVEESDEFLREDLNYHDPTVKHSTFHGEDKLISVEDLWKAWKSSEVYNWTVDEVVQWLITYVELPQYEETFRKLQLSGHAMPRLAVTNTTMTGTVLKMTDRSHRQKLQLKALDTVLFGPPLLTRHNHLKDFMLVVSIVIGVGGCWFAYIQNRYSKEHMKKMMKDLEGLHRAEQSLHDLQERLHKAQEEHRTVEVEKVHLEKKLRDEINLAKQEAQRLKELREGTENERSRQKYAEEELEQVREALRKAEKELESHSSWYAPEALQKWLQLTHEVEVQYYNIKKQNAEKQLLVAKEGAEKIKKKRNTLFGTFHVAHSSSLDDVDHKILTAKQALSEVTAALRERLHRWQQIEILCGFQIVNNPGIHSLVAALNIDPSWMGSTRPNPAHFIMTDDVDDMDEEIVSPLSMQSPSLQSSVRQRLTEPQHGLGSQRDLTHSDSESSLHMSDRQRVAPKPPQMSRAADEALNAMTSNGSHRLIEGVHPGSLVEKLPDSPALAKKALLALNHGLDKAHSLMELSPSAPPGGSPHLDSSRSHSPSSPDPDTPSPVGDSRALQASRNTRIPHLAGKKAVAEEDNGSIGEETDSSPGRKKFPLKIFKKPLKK

IC50 [1]: 1.4 µM
inhibition [2]: 90.8%
IC50 (ORAI1/STIM1): 0.228 µM
inhibition [4]: Active
inhibition [5]: Active
inhibition [6]: Active
solubility thermodynamic [9]: 0.00028 mg/mL (≈ 0.795 µM)
remaining at 1 h [10]: 15%
Drug metabolism [11]: Metabolite_Detected
Drug metabolism [12]: Metabolite_Detected
SMILES: COc1ccc(OC)c(-c2ccc(NC(=O)c3ccncc3F)cc2)c1
Activity (HEK293 [3]): 75.8%
Activity (HEK293 [7]): Toxic
Activity (HEK293 [8]): Non-Toxic

solubility thermodynamic [9]: 1.53 mg/mL
remaining at 1 h [10]: 75%
Therm_solubility [13]: Soluble
SMILES: COc1cccc(-c2ccc(-n3cc(-c4cccc(C(=O)[O-])c4)nn3)cc2)c1OC.[Na+]

IC50 (ORAI1/STIM1): 0.851 µM
Drug metabolism [14]: Metabolite_Detected
Drug metabolism [15]: Metabolite_Detected
Drug metabolism [16]: Metabolite_Detected
Drug metabolism [17]: Metabolite_Detected
t1/2 [18]: 3.2 h
CL [19]: 0.5 L/h/kg
Vd [20]: 2.3 L/kg
Cmax [21]: 16.8 µg/mL
SMILES: COc1cccc(-c2ccc(-n3cc(-c4cccc(C(=O)O)c4)nn3)cc2)c1OC
Activity (HEK293 [3]): 85.6%
Activity (HEK293 [7]): Non-Toxic
Activity (HEK293 [8]): Non-Toxic
Activity (HEK293 [22]): Non-Toxic

half-life [23]: 1.3 h
SMILES: CCCC(C)OC(=O)c1cnn(-c2ccc(-n3cc(-c4cccc(C(=O)O)c4)nn3)cc2)c1C(F)(F)F (stereo not given)

Reference: ChEMBL document CHEMBL4673335, “Store-Operated Calcium Entry as a Therapeutic Target in Acute Pancreatitis: Discovery and Development of Drug-Like SOCE Inhibitors” (J Med Chem, 2020)
